Two compounds from ChEMBL document CHEMBL4334444, “Studies of Jatrogossone A as a Reactive Oxygen Species Inducer in Cancer Cellular Models” (J Nat Prod, 2019) can be followed below.

The nature of series [1]: Stability in CH3CN assessed as micheal adduct formation by measuring intact compound incubated for 16 hrs in presence of glutathione by LC-MS analysis. The format is physicochemical.
Series [2] is described as follows: Protein binding in human plasma. It is filed as ADME, cell-free. The settings on record: read-out: PPB (converted).
The subject of series [3] is KOPN-8. As to the kind of experiment: Induction of mitochondrial membrane potential loss in human KOPN8 cells at 10 uM after 24 to 48 hrs by TMRM staining based flow cytometric analysis. The format is functional, cell-based. In a few lines:
(§1)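 TMRM flow cytometry. KOPN-8 (4 × 10^4 or 5 × 10^5 per well) or MCF-7 (2 × 10^4 or 2 × 10^5 per well) were seeded 24 h, then treated 24–48 h. FCCP 10 μM was added 10 min before staining as positive control. Cells were stained with TMRM 100 nM for 0.5 h, then PBS-washed, resuspended in PBS with 1% FBS and analysed by flow cytometry; DAPI flagged compromised cells.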
Background: A flow cytometer gives signals particle by particle.

The test system of series [4] is KOPN-8. Put plainly: Cell cycle arrest in human KOPN8 cells assessed as decrease in accumulation at G1/G0 phase at 10 uM incubated for 24 hrs by propidium iodide staining based flow cytometric analysis relative to control. It is filed as functional. The settings on record: KOPN-8, 24 h. In a few lines:
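KOPN-8 plated at 1.00 × 10^6 cells/plate, held 12 h at 37 °C, treated 24 h at 10 μM; DMSO vehicle and 2 μM staurosporine as controls. Cells fixed in cold methanol, RNase-treated, stained with PI (50 μg/mL); cell-cycle distribution by flow cytometry.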

The test system of series [5] is MCF7. Put plainly: Upregulation of Trx level in human MCF7 after 3 to 6 hrs by Western blot analysis. It is filed as functional, cell-based. In a few lines:
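MCF-7 cells were exposed to compound for 3 or 6 h. Lysates were made in Tris-HCl pH 7.5 RIPA-type buffer with protease/phosphatase inhibitors and quantified by BCA. 30 μg protein per lane was run on 4–12% Bis-Tris SDS-PAGE in MES and transferred to nitrocellulose. Blots were probed for thioredoxin with tubulin as reference, detected with IR-dye secondaries (1:15 000) and scanned on an infrared imager.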
On the technique in general: A western blot detects proteins with antibodies after separation by electrophoresis.

For series [6], the system named is B-ALL. Put plainly: Cytotoxicity against BCR-ABL p185- positive mouse B-ALL cells overexpressing human BCL-xL assessed as inhibition of cell viability after 24 hrs by AnnexinV-FITC/propidium iodide staining based flow cytometric analysis. It is filed as functional.
Series [7] deals with U2OS. Put plainly: Ratio of concentration required for induction of apoptosis in human U2OS cells to concentration required for induction of mito-phagy in human U2OS cells transfected with mKeima-Red-Mito-7. The format is functional.
The test system of series [8] is PBMC. As to the kind of experiment: Cytotoxicity against human PBMC cells assessed as cell viability at >100 uM by CellTiter-Glo assay. The format is cell-based. The gist of the method:
(§2)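 CellTiter-Glo luminescent viability readout. Cells kept at 37 °C under 5% CO2. HMEC primary cells grown in basal medium with growth kit; leukemia lines and murine BCR-ABL (WT, Bax/Bak DKO) cultured per earlier description. Positive controls: staurosporine 25 μM, gambogic acid 10 μM, a toxic quinoline. At least two biological replicates in technical triplicate; luminescence normalized to untreated controls; EC50 computed.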

Series [9] relates to B-ALL. Put plainly: Cytotoxicity against BCR-ABL p185-positive human B-ALL cells harboring MCL-1 triple knock out mutant assessed as inhibition of cell viability after 24 hrs by AnnexinV-FITC/propidium iodide staining based flow cytometric analysis. It is filed as functional.
A short description of series [10]: Stability in DMSO assessed as micheal adduct formation by measuring intact compound incubated for 16 hrs in presence of glutathione by LC-MS analysis. The format is physicochemical.
The nature of series [11]: Stability in DMSO assessed as micheal adduct formation by measuring intact compound incubated for 16 hrs in presence of glutathione by NMR analysis. The format is physicochemical.
In series [12] the test system is KOPN-8. Put plainly: Induction of mitochondrial membrane potential loss in human KOPN8 cells at 30 uM after 24 to 48 hrs by TMRM staining based flow cytometric analysis. It is filed as functional, cell-based. The gist of the method:
as §1

Series [13] is described as follows: Stability in CH3CN assessed as micheal adduct formation by measuring intact compound incubated for 16 hrs in presence of glutathione by NMR analysis. It is filed as physicochemical.
The nature of series [14]: Half life in human plasma. It is filed as ADME, cell-free.
Series [15] has as its system B-ALL. Put plainly: Cytotoxicity against BCR-ABL positive p185-positive mouse B-ALL cells expressing human BCL-W assessed as inhibition of cell viability after 24 hrs by AnnexinV-FITC/propidium iodide staining based flow cytometric analysis. It is filed as functional.
The subject of series [16] is B-ALL. Put plainly: Cytotoxicity against BCR-ABL p185-positive mouse B-ALL cells overexpressing human BFL-1 assessed as inhibition of cell viability after 24 hrs by AnnexinV-FITC/propidium iodide staining based flow cytometric analysis. It is filed as functional.
Series [17] concerns UoC-B1. As to the kind of experiment: Antiproliferative activity against human UOCB1 cells assessed as reduction in cell viability at 0.1 to 250 uM by CellTiter-Glo assay. It is filed as functional, cell-based. In a few lines:
as §2
(Cellular ATP, detected with luciferase, serves as a proxy for viable cell number.)

In series [18] the test system is SUM149PT. Put plainly: Antiproliferative activity against human SUM149 cells assessed as reduction in cell viability at 0.1 to 250 uM after 48 hrs by propidium iodide staining based fluorescence assay. The format is functional. In a few lines:
(§3)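 MDA-MB-231 and SUM149 seeded at 6 × 10^4 to 2 × 10^5 cells/well, cultured 24 h, then exposed for 48 h. Cells fixed in cold methanol, stained with 0.4% propidium iodide, fluorescence imaged. Viability expressed as percent surviving cells relative to vehicle wells.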

Series [19] deals with KOPN-8. Put plainly: Upregulation of Trx level in human KOPN8 at 1 uM after 3 to 6 hrs by Western blot analysis. The format is functional, cell-based. The gist of the method:
(§4)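 Western blot of KOPN-8 or MCF-7 lysates, 30 μg protein per lane on 4–12% Bis-Tris SDS-PAGE and transferred to nitrocellulose. Blots were probed with an oxidative stress defense antibody cocktail (catalase, SOD1, Trx, smooth muscle actin) and tubulin, and detected with IR-dye secondaries on a LI-COR Odyssey.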

Series [20] concerns U2OS. As to the kind of experiment: Antiproliferative activity against human U2OS cells assessed as reduction in cell viability at 0.1 to 250 uM by CellTiter-Glo assay. It is filed as functional, cell-based. In a few lines: as §2
The test system of series [21] is KOPN-8. As to the kind of experiment: Upregulation of Trx expression in human KOPN8 at 1 uM after 24 hrs by Western blot analysis. It is filed as functional, cell-based. The gist of the method:
as §4

Series [22] has as its system KOPN-8. Put plainly: Induction of mitochondrial membrane potential loss in human KOPN8 cells at 4 uM after 24 hrs by TMRM staining based flow cytometric analysis. The format is functional, cell-based. The gist of the method:
as §1

Series [23] relates to MDA-MB-231. Put plainly: Antiproliferative activity against human MDA-MB-231 cells assessed as reduction in cell viability at 0.1 to 250 uM after 48 hrs by propidium iodide staining based fluorescence assay. The format is functional. In a few lines: as §3
The subject of series [24] is MCF7. Put plainly: Induction of apoptosis in human MCF7 cells assessed as increase in cleaved PARP 1 level at 1 to 10 uM after 3 hrs by Western blot analysis. The format is functional, cell-based. In a few lines: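 Western blot of KOPN-8 and MCF-7 lysates made in RIPA-type buffer (Tris pH 7.5, Triton X-100, deoxycholate, SDS) with protease and phosphatase inhibitors. 30 μg protein per lane was run on 4–12% Bis-Tris SDS-PAGE and transferred to nitrocellulose. Blots were probed for cleaved caspase-7 and PARP-1 and detected with IR-dye secondaries. Menadione served as positive control: 10 μM in KOPN-8, 30 μM in MCF-7. Blots are representative of three independent experiments.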

In series [25] the test system is HMEC. As to the kind of experiment: Cytotoxicity against human HMEC cells assessed as reduction in cell viability at 0.1 to 250 uM by CellTiter-Glo assay. The format is cell-based. In a few lines: as §2
In series [26] the test system is HepG2. As to the kind of experiment: Antiproliferative activity against human HepG2 cells assessed as reduction in cell viability at 0.1 to 250 uM by CellTiter-Glo assay. It is filed as functional, cell-based. The gist of the method:
as §2

Active and inactive are the calls of the source. No cut-off for these calls is given here.

Usually inhibition stands for the percentage by which the read-out fell short of the control. Usually IC50 stands for the concentration at which inhibition is half-maximal. As a reminder, the half-life is how long it takes for the measured level to halve. A higher half-life goes with slow loss. Regarding `CC(=O)O[C@H]1/C2=C/[C@@H](C)C(=O)C[C@H]3[C@@H](/C=C(\C)C(=O)[C@H]2C[C@H]1C)C3(C)C`, the Stability entry in series [1], in series [10], in [11] and in [13] was “Stable” each time. Also, the fraction unbound in series [2] was 0.16. In addition, the result in series [3] was inactive. Moreover, the inhibition at 10 µM in series [4] came out at 5%. Further, the Activity entry in [5] is “Dose-dependent effect”; in series [8] it was “Non-Toxic”. Besides, the IC50 in series [6] worked out at 23.8 µM; in series [9], 19.6 µM; in series [15], 14.4 µM; in series [16], 4.26 µM. The Ratio in [7] is reported as 5. Moreover, the outcome in [12] was Active. This compound also showed a half-life in series [14] of 19.5 h.
For `CC1=C2CC(C)(C)/C=C/C(=O)/C(C)=C\C3=C[C@H](C)C[C@]3(O2)C1=O` [JATROPHONE], the inhibition result in [17], in series [18], in series [20], in series [23] and in series [26] was “Active” each time. The outcome in series [19], in series [22] and in series [24] was Active. Further, the outcome in series [21] was inactive. Also, in [25], the Activity result is reported as “Toxic”.
